This is an account of results in article PMC4277779 (Journal of the American Chemical Society, 2014).

A short description of data set [1]: ΔδCαH-based β-hairpin population and thermodynamic analysis by NMR. It is filed as physicochemical. The conditions noted are these: relative to parent peptide I, 4 °C, pH 3.8; for ΔΔGfold: calculated for each reporter position and averaged. In outline:
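NMR samples were prepared in 100 mM acetate buffer, pH 3.8.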

Data set [2] in a line: Far-UV circular dichroism: effects of pH and temperature. Particulars: 4 to 20 to 37 °C, phosphate buffer. It is filed as physicochemical. An outline of the steps: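 Far-UV CD spectra of the test peptides were recorded in phosphate buffer (pH 7.0) and in the NMR buffer (100 mM acetate, pH 3.8). A temperature series at 4, 20 and 37 °C was run in phosphate buffer.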
Background: Circular dichroism is widely used to follow secondary structure.

The conditions of data set [3]: 4 °C, cited from earlier work.
Where [4] appears, read: aqueous buffer pH 3.8, ref 9a (Syud et al.).

Non-standard residues stand in square brackets, D forms with d. No end group written: not given here. Orn = NCCC[C@H](N)C(=O)O

Take “Arg-Tyr-Val-Glu-Val-DPro-Gly-Orn-TO+-Ile-Leu-Gln-NH2 [Peptide II]”: in data set [1], the “effect of residue replacement on β-hairpin population (in words)” value (“effect of residue replacement” for short) is recorded as “little effect on β-hairpin population” and the ΔΔGfold entry is on record as “+0.1 ± 0.2 kcal/mol”.

With “Arg-Tyr-Val-Glu-Val-DPro-Gly-Orn-TS+-Ile-Leu-Gln-NH2 [Peptide III]”, in data set [1], the “effect of residue replacement” value is recorded as “enhanced β-hairpin population” and the ΔΔGfold result is “–0.5 ± 0.4 kcal/mol”. In data set [2], the “effect of temperature on far UV CD (in words)” value (“effect of temperature” below) was “does not significantly alter”.

Consider “Arg-Tyr-Val-TS--Val-DPro-Gly-Orn-Lys-Ile-Leu-Gln-NH2 [Peptide IV]”, for which, in data set [1], the “effect of residue replacement” value is reported as “enhanced β-hairpin population” and the ΔΔGfold entry is listed as “–0.6 ± 0.3 kcal/mol”. The “effect of temperature” value in data set [2] is recorded as “does not significantly alter”.

Turning to RYVEV[dP]G[Orn]KILQ-NH2 [Peptide I], the “population of the β-hairpin conformation” value in data set [3] (aqueous buffer pH 3.8, NMR, ref 9b) is reported as approximately 68%. Also, in data set [3] (setting [4]), the “β-hairpin population at reporter position Ile 10” value is 59%, the “β-hairpin population at reporter position Orn 8” value was 65%, the “β-hairpin population at reporter position Val 3” value is listed as 70% and the “β-hairpin population at reporter position Val 5” value is on record as 76%. In addition, the “effect of temperature” value in data set [2] was “does not significantly alter”.
